Laboratory results from PMC7680388 (Cell chemical biology, 2020).

Experiments:
Rpn13-Uch37 interaction = conditions: ref VanderLinden et al., 2015; cited from earlier work
Uch37 = biological target: T1, Uch37 (Homo sapiens, UniProt Q9Y5K5); conditions: ref VanderLinden et al., 2015; cited from earlier work
T1 sequence (Q9Y5K5 1-329): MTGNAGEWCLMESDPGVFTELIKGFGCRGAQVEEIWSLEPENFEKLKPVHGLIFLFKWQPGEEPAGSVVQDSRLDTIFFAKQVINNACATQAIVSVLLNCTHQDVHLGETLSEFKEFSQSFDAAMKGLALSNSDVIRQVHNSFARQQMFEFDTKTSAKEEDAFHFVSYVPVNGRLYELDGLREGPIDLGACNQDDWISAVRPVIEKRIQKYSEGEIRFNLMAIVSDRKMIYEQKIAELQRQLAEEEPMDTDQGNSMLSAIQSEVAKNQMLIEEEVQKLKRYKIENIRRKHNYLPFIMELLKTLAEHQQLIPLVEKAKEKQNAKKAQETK

SK-MEL-5 cells = type: cell-based, Homo sapiens; conditions: endogenous Rpn13 depleted by UTR siRNA; Fig. 6E
Method in brief: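 SK-MEL-5 endogenous Rpn13 was depleted with UTR-targeting siRNA (50 nM) for 24 h. Cells at 70–80% confluency were then transfected with 2 μg wild-type or Q337A/Q338A FLAG-Rpn13 plasmid (Omnifect) per 6-well. Test compound was given at graded concentrations for 24 h. CellTiter-Glo 2.0 luminescence was normalized to vehicle, in technical triplicate and biological duplicate, with SD reported.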

B1: Rpn13Q337A/Q338A: Rpn13 double mutant defective in Uch37 activation, FLAG-tagged, expressed from plasmid (protein, UniProt Q16186 2-407, looked up, variant Q337A Q338A)
Proteasomal ubiquitin …: TTSGALFPSLVPGSRGASNKYLVEFRAGKMSLKGTTVTPDKRKGLVYIQQTDDSLIHFCWKDRTSGNVEDDLIIFPDDCEFKRVPQCPSGRVYVLKFKAGSKRLFFWMQEPKTDQDEEHCRKVNEYLNNPPMPGALGASGSSGHELSALGGEGGLQSLLGNMSHSQLMQLIGPAGLGGLGGLGALTGPGLASLLGSSGPPGSSSSSSSRSQSAAVTPSSTTSSTRATPAPSAPAAASATSPSPAPSSGNGASTAASPTQPIQLSDLQSILATMNVPAGPAGGQQVDLASVLTPEIMAPILANADVQERLLPYLPSGESLPQTADEIQNTLTSPQFAAALGMFSAALASGQLGPLMCQFGLPAEAVEAANKGDVEAFAKAMQNNAKPEQKEGDTKDKKDEEEDMSLD
modifications: FLAG tag
In the case of B1, the “effect of mutations on physical interaction with Uch37” value (Rpn13-Uch37 interaction) is given as “the mutations do not affect the physical interaction of the two proteins”, the “stimulation of Uch37 relative to wild-type Rpn13” value (Uch37) is given as “about 30%” and the “viability upon expression of Rpn13 double mutant” value (SK-MEL-5 cells) is given as “no significant effect on viability”.
